Results as given in ChEMBL document CHEMBL5724801, “EUbOPEN Chemogenomics Library - Multiplex” (2024).
Several values for one entry are separate records, joined by “and”; a condition that tells them apart may be missing. Identical values can stand only once.

Test system: Fibroblast
Assay: Multiplex assay against human fibroblast
Assay type: toxicity, cell-based
How it was run: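 Tubulin, mitochondrial-mass and membrane-permeability phenotypes are per cents of healthy-nucleus cells. Cells were gated by CellPathfinder machine learning into Hoechst high-intensity objects or normal cells, normal cells into healthy, pyknosed or fragmented nuclei, and pyknosed cells into mitotic or apoptotic. Before that, live cells stained at seeding with Hoechst33342, BioTracker Green Microtubule Cytoskeleton Dye, MitoTracker Red and Annexin V Alexa Fluor 680 were imaged on a CQ1 microscope at 37°C and 5% CO2 after compound addition.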

[1] = 12 h, 1 µM, compound concentration 1 uM
[2] = 12 h, 10 µM, compound concentration 10 uM
[3] = 24 h, 1 µM, compound concentration 1 uM
[4] = 24 h, 10 µM, compound concentration 10 uM
[5] = 48 h, 1 µM, compound concentration 1 uM
[6] = 48 h, 10 µM, compound concentration 10 uM

## N[C@@]1(C(=O)O)CO[C@H]2[C@H](C(=O)O)[C@H]21 [LY-379268]
[1]
  Population Apoptotic (%): 22% and 44%
  Population Fragmented Nuclei (%): 17% and 33%
  Population Healthy Nuclei (%): 70% and 43%
  Population Hoechst High Intensity Objects (%): 1% and 10%
  Population Membrane Permeable-Phenotype (%): 0% and 5%
  Population Mitochondria Different-Phenotype (%): 2% and 1%
  Population Mitotic Cells (%): 77% and 55%
  Population Normal (%): 98% and 89%
  Population Pyknosed Nuclei (%): 11% and 22%
  Population Tubulin-Different-Phenotype (%): 25% and 45%
  Total Cell Count: 156 and 145
[2]
  Population Apoptotic (%): 29% and 21%
  Population Fragmented Nuclei (%): 15%
  Population Healthy Nuclei (%): 69% and 51%
  Population Hoechst High Intensity Objects (%): 3%
  Population Membrane Permeable-Phenotype (%): 0% and 4%
  Population Mitochondria Different-Phenotype (%): 3% and 1%
  Population Mitotic Cells (%): 70% and 78%
  Population Normal (%): 96%
  Population Pyknosed Nuclei (%): 14% and 33%
  Population Tubulin-Different-Phenotype (%): 19% and 47%
  Total Cell Count: 187 and 128
[3]
  Population Apoptotic (%): 36% and 47%
  Population Fragmented Nuclei (%): 16% and 40%
  Population Healthy Nuclei (%): 70% and 41%
  Population Hoechst High Intensity Objects (%): 0% and 10%
  Population Membrane Permeable-Phenotype (%): 0% and 4%
  Population Mitochondria Different-Phenotype (%): 5% and 10%
  Population Mitotic Cells (%): 63% and 52%
  Population Normal (%): 99% and 89%
  Population Pyknosed Nuclei (%): 12% and 18%
  Population Tubulin-Different-Phenotype (%): 23% and 60%
  Total Cell Count: 152 and 125
[4]
  Population Apoptotic (%): 66% and 22%
  Population Fragmented Nuclei (%): 14% and 17%
  Population Healthy Nuclei (%): 75% and 53%
  Population Hoechst High Intensity Objects (%): 5% and 6%
  Population Membrane Permeable-Phenotype (%): 0% and 2%
  Population Mitochondria Different-Phenotype (%): 3% and 0%
  Population Mitotic Cells (%): 33% and 77%
  Population Normal (%): 94% and 93%
  Population Pyknosed Nuclei (%): 10% and 28%
  Population Tubulin-Different-Phenotype (%): 19% and 44%
  Total Cell Count: 189 and 133
[5]
  Population Apoptotic (%): 76% and 50%
  Population Fragmented Nuclei (%): 22% and 33%
  Population Healthy Nuclei (%): 68% and 55%
  Population Hoechst High Intensity Objects (%): 3% and 11%
  Population Membrane Permeable-Phenotype (%): 0% and 4%
  Population Mitochondria Different-Phenotype (%): 5% and 7%
  Population Mitotic Cells (%): 23% and 50%
  Population Normal (%): 96% and 88%
  Population Pyknosed Nuclei (%): 8% and 11%
  Population Tubulin-Different-Phenotype (%): 26% and 59%
  Total Cell Count: 156 and 136
[6]
  Population Apoptotic (%): 62% and 42%
  Population Fragmented Nuclei (%): 14% and 27%
  Population Healthy Nuclei (%): 72% and 56%
  Population Hoechst High Intensity Objects (%): 1% and 7%
  Population Membrane Permeable-Phenotype (%): 0% and 10%
  Population Mitochondria Different-Phenotype (%): 0% and 5%
  Population Mitotic Cells (%): 37% and 57%
  Population Normal (%): 98% and 92%
  Population Pyknosed Nuclei (%): 13% and 16%
  Population Tubulin-Different-Phenotype (%): 19% and 47%
  Total Cell Count: 179 and 140

## COCCNc1nc2ccc(C#CC3(O)CCCCC3)cc2n1-c1ccnc(N)n1
[1]
  Population Apoptotic (%): 15.09% and 20.51%
  Population Fragmented Nuclei (%): 19.05% and 7.25%
  Population Healthy Nuclei (%): 44.9% and 73.91%
  Population Hoechst High Intensity Objects (%): 0%
  Population Membrane Permeable-Phenotype (%): 4.55% and 1.96%
  Population Mitochondria Different-Phenotype (%): 9.09% and 12.42%
  Population Mitotic Cells (%): 84.91% and 79.49%
  Population Normal (%): 100%
  Population Pyknosed Nuclei (%): 36.05% and 18.84%
  Population Tubulin-Different-Phenotype (%): 18.18% and 27.45%
  Total Cell Count: 147 and 207
[2]
  Population Apoptotic (%): 2.5% and 7.32%
  Population Fragmented Nuclei (%): 15.71% and 12.57%
  Population Healthy Nuclei (%): 46.19% and 64%
  Population Hoechst High Intensity Objects (%): 0%
  Population Membrane Permeable-Phenotype (%): 7.22% and 1.79%
  Population Mitochondria Different-Phenotype (%): 27.84% and 21.43%
  Population Mitotic Cells (%): 97.5% and 92.68%
  Population Normal (%): 100%
  Population Pyknosed Nuclei (%): 38.1% and 23.43%
  Population Tubulin-Different-Phenotype (%): 56.7% and 54.46%
  Total Cell Count: 210 and 175
[3]
  Population Apoptotic (%): 9.76% and 17.39%
  Population Fragmented Nuclei (%): 9.09% and 9.43%
  Population Healthy Nuclei (%): 62.24% and 79.72%
  Population Hoechst High Intensity Objects (%): 0%
  Population Membrane Permeable-Phenotype (%): 3.37% and 5.33%
  Population Mitochondria Different-Phenotype (%): 11.24% and 10.06%
  Population Mitotic Cells (%): 90.24% and 82.61%
  Population Normal (%): 100%
  Population Pyknosed Nuclei (%): 28.67% and 10.85%
  Population Tubulin-Different-Phenotype (%): 19.1% and 25.44%
  Total Cell Count: 143 and 212
[4]
  Population Apoptotic (%): 12.33% and 20.59%
  Population Fragmented Nuclei (%): 14.35% and 10.86%
  Population Healthy Nuclei (%): 51.85% and 69.71%
  Population Hoechst High Intensity Objects (%): 0%
  Population Membrane Permeable-Phenotype (%): 3.57% and 1.64%
  Population Mitochondria Different-Phenotype (%): 25% and 18.03%
  Population Mitotic Cells (%): 87.67% and 79.41%
  Population Normal (%): 100%
  Population Pyknosed Nuclei (%): 33.8% and 19.43%
  Population Tubulin-Different-Phenotype (%): 66.96% and 65.57%
  Total Cell Count: 216 and 175
[5]
  Population Apoptotic (%): 22.22% and 37.5%
  Population Fragmented Nuclei (%): 10.74% and 6.49%
  Population Healthy Nuclei (%): 77.18% and 86.58%
  Population Hoechst High Intensity Objects (%): 0%
  Population Membrane Permeable-Phenotype (%): 1.74% and 2.5%
  Population Mitotic Cells (%): 77.78% and 62.5%
  Population Normal (%): 100%
  Population Pyknosed Nuclei (%): 12.08% and 6.93%
  Population Tubulin-Different-Phenotype (%): 10.43% and 26.5%
  Total Cell Count: 149 and 231
[6]
  Population Apoptotic (%): 11.43% and 24%
  Population Fragmented Nuclei (%): 12.66% and 9.66%
  Population Healthy Nuclei (%): 72.57% and 76.14%
  Population Hoechst High Intensity Objects (%): 0%
  Population Membrane Permeable-Phenotype (%): 2.91% and 5.97%
  Population Mitochondria Different-Phenotype (%): 18.02% and 10.45%
  Population Mitotic Cells (%): 88.57% and 76%
  Population Normal (%): 100%
  Population Pyknosed Nuclei (%): 14.77% and 14.2%
  Population Tubulin-Different-Phenotype (%): 42.44% and 58.96%
  Total Cell Count: 237 and 176
